Legend:
Trypanosoma brucei = test: In vitro antiparasitic activity against Trypanosoma brucei was tested by sigmoidal regression analysis; format: functional; conditions: read-out: ED50 (the source's name)
How it was run: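 T. b. brucei S427 bloodstream trypomastigotes at 2 × 10⁵/mL in HMI-18 medium, in triplicate, with a 3-fold dilution series starting at 30 µM. Incubated 3 days at 37 °C in 5% CO₂. Pentamidine served as positive control. Viability read by tetrazolium colorimetric assay on day 3. ED50 by sigmoidal regression.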

Trypanothione reductase = Trypanothione reductase (Trypanosoma cruzi, UniProt P28593); test: Inhibitory activity against Trypanosoma cruzi trypanothione disulfide reductase, assay in presence of 57 uM T(S)2.
Trypanothione reductase, sequence (P28593 whole entry): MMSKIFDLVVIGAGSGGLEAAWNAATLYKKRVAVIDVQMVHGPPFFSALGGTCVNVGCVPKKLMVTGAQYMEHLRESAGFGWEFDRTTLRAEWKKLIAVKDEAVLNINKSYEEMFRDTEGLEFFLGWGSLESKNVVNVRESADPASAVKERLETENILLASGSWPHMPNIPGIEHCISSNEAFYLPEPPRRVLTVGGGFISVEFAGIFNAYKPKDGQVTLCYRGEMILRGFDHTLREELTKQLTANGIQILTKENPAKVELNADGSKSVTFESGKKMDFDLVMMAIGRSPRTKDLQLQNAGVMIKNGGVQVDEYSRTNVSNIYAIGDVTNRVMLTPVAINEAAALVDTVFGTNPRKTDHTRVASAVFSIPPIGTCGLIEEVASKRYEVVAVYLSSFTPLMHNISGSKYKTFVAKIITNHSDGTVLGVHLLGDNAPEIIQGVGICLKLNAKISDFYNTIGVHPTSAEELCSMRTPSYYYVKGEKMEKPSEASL
How it was run: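 Assay contained 250 µM NADPH, 57 µM T(S)₂, inhibitor at 0.3–50 µM and 1% DMSO final. Started with enzyme; NADPH loss followed at 340 nm. IC50 in duplicate.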

Trypanosoma cruzi = test: In vitro antiparasitic activity against Trypanosoma cruzi was tested by sigmoidal regression analysis; format: functional; conditions: read-out: ED50 (the source's name)
How it was run: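 Mouse peritoneal macrophages (female CD1, starch-elicited, harvested 24 h) infected with L. donovani amastigotes (strain MHOM/ET/67/L82, hamster spleen) or T. cruzi Y-strain trypomastigotes (5:1, from MDCK overlay). Infected cells exposed to a 3-fold dilution series in quadruplicate for 5 days (L. donovani) or 3 days (T. cruzi). Giemsa-stained slides scored for % macrophages cleared of amastigotes versus untreated cultures. ED50 by sigmoidal regression.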

Row | Compound | EC50 (Trypanosoma brucei) [µM] | IC50 (Trypanothione reductase) [µM] | EC50 (Trypanosoma cruzi) [µM]
1 | CC1=C(CCNC(=O)OC(C)(C)C)C(=O)c2c(O)cccc2C1=O | 0.6 | > 25 | 3.5
2 | CC1=C(CCCCCC(=O)NCCCNCCCNC(=O)CCCCCC2=C(C)C(=O)c3ccccc3C2=O)C(=O)c2ccccc2C1=O | > 1.5 | 2.5 | 12.5
3 | CC1=C(CCC(=O)NCCCN2CCN(CCCNC(=O)CCC3=C(C)C(=O)c4ccccc4C3=O)CC2)C(=O)c2ccccc2C1=O | 3.2 | 3.7 | 40
4 | CC1=C(CCC(=O)NCCCNCCCNC(=O)CCC2=C(C)C(=O)c3cccc(O)c3C2=O)C(=O)c2c(O)cccc2C1=O | 1.7 | 1.9 | 13
5 | CC1=C(NCCCCN)C(=O)c2c(O)cccc2C1=O | > 12.5 | > 57 | > 12.5
6 | CC1=C(CCCCCC(=O)NCCCN2CCN(CCCNC(=O)CCCCCC3=C(C)C(=O)c4ccccc4C3=O)CC2)C(=O)c2ccccc2C1=O | 5.7 | 3.1 | 11
7 | CN(C)CCCN1CCN(CC2=C(N3CCN(CCCN(C)C)CC3)C(=O)c3ccccc3C2=O)CC1 | > 12.5 | > 57 | > 12.5
8 | CC1=C(CCCCC(=O)NCCCNCCCNC(=O)CCCCC2=C(C)C(=O)c3ccccc3C2=O)C(=O)c2ccccc2C1=O | 15.3 | 18.7 | 45
9 | CC1=C(CCCC(=O)NCCCCNCCCNC(=O)CCCC2=C(C)C(=O)c3ccccc3C2=O)C(=O)c2ccccc2C1=O | 26.6 | 4 | > 48
10 | CN1CCN(C(=O)CCC2=C(CCC(=O)N3CCN(C)CC3)C(=O)c3c(O)cccc3C2=O)CC1 | 22.2 | > 50 | > 62
11 | CC1=C(O)c2ccccc2C(=O)/C1=N\CCCN1CCN(C)CC1 | > 12.5 | > 57 | > 6.2
12 | CC1=C(CCCC(=O)NCCCN2CCN(CCCNC(=O)CCCC3=C(C)C(=O)c4ccccc4C3=O)CC2)C(=O)c2ccccc2C1=O | 13.7 | 4.5 | 13
13 | CC1=C(CCCCC(=O)NCCCCNCCCNC(=O)CCCCC2=C(C)C(=O)c3cccc(O)c3C2=O)C(=O)c2c(O)cccc2C1=O | > 1.5 | 1.7 | 4
14 | CC1=C(CCCCC(=O)NCCCNCCCNC(=O)CCCCC2=C(C)C(=O)c3cccc(O)c3C2=O)C(=O)c2c(O)cccc2C1=O | 1.1 | 0.45 | 4.3
15 | CC1=C(CCCC(=O)N2CCN(C)CC2)C(=O)c2ccccc2C1=O | 9.1 |  | 27
16 | CC1=C(CCCCCC(=O)NCCCCNCCCNC(=O)CCCCCC2=C(C)C(=O)c3ccccc3C2=O)C(=O)c2ccccc2C1=O | 2.6 | 1.7 | 4
17 | O=C(O)CCCCCC1=C(CCCCCC(=O)O)C(=O)c2ccccc2C1=O | 48 | > 50 | > 74
18 | CC1=C(CCNC(=O)OC(C)(C)C)C(=O)c2ccccc2C1=O | 0.9 | > 50 | 9.5
19 | CC1=C(CCCCC(=O)NCCCCNCCCNC(=O)CCCCC2=C(C)C(=O)c3ccccc3C2=O)C(=O)c2ccccc2C1=O | 4.4 | 1.4 | 9
20 | CC1=C(CCCCC(=O)O)C(=O)c2c(O)cccc2C1=O | > 10 | > 50 | 42
21 | CC1=C(CCCCC(=O)O)C(=O)c2ccccc2C1=O | > 110 | > 50 | 44
22 | O=C(O)CCC1=C(CCC(=O)O)C(=O)c2c(O)cccc2C1=O | 59 | > 50 | > 94
23 | CC1=C(CCCC(=O)O)C(=O)c2ccccc2C1=O |  | > 50 | 
24 | CC1=C(NCCCNCCCN)C(=O)c2ccccc2C1=O | > 12.5 | 12 | > 12.5

Row | Compound | EC50 (Trypanosoma brucei) [µM] | IC50 (Trypanothione reductase) [µM] | EC50 (Trypanosoma cruzi) [µM]
25 | O=C(O)CCCC1=C(CCCC(=O)O)C(=O)c2c(O)cccc2C1=O | 61 | > 50 | > 87
26 | CC1=C(CCCCCC(=O)NCCCNCCCNC(=O)CCCCCC2=C(C)C(=O)c3cccc(O)c3C2=O)C(=O)c2c(O)cccc2C1=O | > 1.4 | 2 | 3
27 | CC1=C(CCCCCNC(=O)OC(C)(C)C)C(=O)c2ccccc2C1=O | 2.7 | > 50 | 4.3
28 | CC1=C(CCCC(=O)NCCCN2CCN(C)CC2)C(=O)c2c(O)cccc2C1=O | 23 | 32 | 50
29 | CC1=C(CCC(=O)NCCCCNCCCNC(=O)CCC2=C(C)C(=O)c3ccccc3C2=O)C(=O)c2ccccc2C1=O | 4.9 | 2.7 | 13
30 | O=C(O)CCCCC1=C(CCCCC(=O)O)C(=O)c2c(O)cccc2C1=O | > 80 | > 50 | 80
31 | CC1=C(CCC(=O)N2CCN(C)CC2)C(=O)c2c(O)cccc2C1=O | 52 | 50 | > 88
32 | CC1=C(CCCC(=O)NCCCN2CCN(C)CC2)C(=O)c2ccccc2C1=O | 46 | 44 | > 76
33 | CC1=C(CCCC(=O)NCCCN2CCN(CCCNC(=O)CCCC3=C(C)C(=O)c4cccc(O)c4C3=O)CC2)C(=O)c2c(O)cccc2C1=O | 3.4 | 2.3 | 28
34 | CC1=C(CCCC(=O)NCCCCNCCCNC(=O)CCCC2=C(C)C(=O)c3cccc(O)c3C2=O)C(=O)c2c(O)cccc2C1=O | > 4.5 | 2.3 | 46
35 | CN1CCN(CCCNC(=O)CCCCC2=C(CCCCC(=O)NCCCN3CCN(C)CC3)C(=O)c3c(O)cccc3C2=O)CC1 | > 15 | 6.2 | > 46
36 | CC1=C(CCCCCC(=O)NCCCN2CCN(CCCNC(=O)CCCCCC3=C(C)C(=O)c4cccc(O)c4C3=O)CC2)C(=O)c2c(O)cccc2C1=O | > 1.3 | 1.6 | 11.4
37 | CC1=C(CCCCC(=O)NCCCN2CCN(CCCNC(=O)CCCCC3=C(C)C(=O)c4cccc(O)c4C3=O)CC2)C(=O)c2c(O)cccc2C1=O | > 1.3 | 2.5 | 17.2
38 | CC1=C(CCC(=O)N2CCN(C)CC2)C(=O)c2ccccc2C1=O | 9.5 | > 50 | 70
39 | CC1=C(CCCCCC(=O)O)C(=O)c2ccccc2C1=O | 5.3 | > 50 | 17
40 | CN1CCN(CCCNC(=O)CCC2=C(CCC(=O)NCCCN3CCN(C)CC3)C(=O)c3c(O)cccc3C2=O)CC1 | 21.5 | > 50 | > 50
41 | CC1=C(CCCNC(=O)OC(C)(C)C)C(=O)c2ccccc2C1=O | > 3 | > 50 | 13.8
42 | CC1=C(CCCC(=O)O)C(=O)c2c(O)cccc2C1=O | 78 | > 50 | > 109
43 | CC1=C(CCCC(=O)NCCCNCCCNC(=O)CCCC2=C(C)C(=O)c3ccccc3C2=O)C(=O)c2ccccc2C1=O | 27 | 11 | > 49
44 | CC1=C(CCCC(=O)N2CCN(C)CC2)C(=O)c2c(O)cccc2C1=O | 52 | 42 | > 84
45 | CC1=C(CCCCCNC(=O)OC(C)(C)C)C(=O)c2c(O)cccc2C1=O | 2.5 | > 25 | 13.3
46 | CC1=C(CCCCNC(=O)OC(C)(C)C)C(=O)c2c(O)cccc2C1=O | 1.4 | > 25 | 7
47 | CC1=C(NCCCN2CCN(CCCN)CC2)C(=O)c2ccccc2C1=O |  | 6 | > 12.5

Reference: ChEMBL document CHEMBL1134791, “2- and 3-substituted 1,4-naphthoquinone derivatives as subversive substrates of trypanothione reductase and lipoamide dehydrogenase from Trypanosoma cruzi: synthesis and correlation between redox cycling activities and in vitro cytotoxicity” (J Med Chem, 2001)
